T cruzi inh: inhibitors of intracellular T. cruzi growth, primary screen, luminescence, NIH3T3 host cells. inhibition, % (no concentration beside the values). hit rate 1.4% among 300,000. T. cruzi beta-gal in NIH3T3, 90 h;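 active = mean inhibition across valid replicates above about 55%, limit read from the data; inconclusive = mean below that limit but half or more replicates reach it; inactive = mean below it, under half of replicates reach it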;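 also: signal also drops with host cell toxicity which is not excluded here; 0% = plate median of DMSO wells and 100% = zero luminescence signal; higher percent means less beta-gal luminescence so fewer parasites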
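Material: NIH/3T3 host cells with β-galactosidase reporter T. cruzi; Input: 5,000 host fibroblasts per well; Medium: DMEM, 2% fetal bovine serum; Compound: 50 nL DMSO compound solution per well; Schedule: 3 h host attachment, then at least 90 h co-culture; Detection: luminescent β-galactosidase signal after 60 min lysis.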
Calb FLC: C. albicans growth inhibition with fluconazole, primary screen, CaCi-2 strain, Alamar Blue fluorescence; C. albicans CaCi-2 + fluconazole, 48 h; growth inhibition, % (concentration not given with the values); hit rate 0.57% among 300,000; AID 1979, 2009;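 active = growth inhibition above about 58% in most replicates, limit read from the data, passing the limit was not always enough; inconclusive = exactly half the replicates above a set limit; inactive = most replicates below a set limit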;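 also: all wells also contain fluconazole at 8 µg/ml as a sub-toxic cotreatment; 0% = median of DMSO wells and 100% = median of geldanamycin control wells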
HSF-1 act: HSF-1 activators, primary screen, NIH3T3-HGL cells, MG132 stress, luminescence, single point | hit rate 1.7% among 300,000 | activation, % at 9 µM | NIH3T3-HGL HSF-1 luciferase reporter, 8 h; 100% = twice DMSO control signal | AID 504408, 2011;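 active = mean replicate activation of at least 50% with a set share of replicates each reaching 50%; inconclusive = only one of those two conditions met; inactive = mean below 50% and too few replicates reaching it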;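 also: 0% = median of the neutral control wells and 100% = twice that signal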
HIF act: HIF pathway transcriptional activators, primary screen, cell-based, U2OS HRE-luciferase, luminescence. U2OS HRE-luciferase reporter; normalized: DMSO 0%, desferrioxamine 100%. activation, % at 7.5 µM (by protocol). hit rate 0.32% among 300,000. AID 1910, 2009;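 active = mean activation of at least 10% of the iron chelator positive control signal, with at least half of replicates also reaching 10%; inconclusive = mean and replicate majority disagree about reaching 10%; inactive = mean and most replicates under 10%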
HSF1 inhib: HSF1 inhibitors in luciferase reporter cells, primary screen, cell-based, NIH3T3, luminescence; NIH3T3-HGL HSE-luciferase, MG132-induced, luminescence 8 h; active compounds read low; activity change, negative = inhibition, % at 7.5 µM (by protocol); hit rate 0.77% among 300,000; AID 2098, 2009;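 active = more than half of replicate wells show activity change below -50%, luminescence cut by over half; inconclusive = some wells, but at most half, below -50%; inactive = no replicate well below -50%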;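 also: luciferase reports HSF-1 transcriptional activity via heat shock element; 0% = median of DMSO wells and -100% = zero luminescence signal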
* marks the source's active call; other numbers are inactive results; ? = inconclusive; / = not tested or not shown. Only some compounds are listed: those with a hit (about 4.4% of all), similar ones and a draw of the others.

SMILES | T cruzi inh | Calb FLC | HSF-1 act | HIF act | HSF1 inhib
Cc1ccc(NC(=O)c2ccc(C)cc2)cc1 | -16 | -27 | 50 | -1 | 18
CC(=O)c1cccc(N(C(=O)Cn2nnc3ccccc32)C(C(=O)NCC2CCCO2)c2ccc(N3CCOCC3)cc2)c1 (stereo not drawn) | -3 | -13 | -5 | 0 | -10
Cc1ccc(C)c(NC(=S)NNC(=O)c2csc(C(C)C)c2)c1 | 13 | 92* | -22 | 1 | -17
CCOc1ccc(CNC(=S)Nc2ccccc2)cc1Cl | -35 | -75 | 17 | -11 | 4
O=C1CC(NNc2nc3ccccc3s2)C(=O)N1c1ccccc1 (stereo not drawn) | -15 | -18 | 43 | 0 | 26
C=CCN(CC=C)C(=S)NC(=O)c1ccc(C)c(Br)c1 | -38 | -40 | -30 | 2 | -9
CC(C)(C)NC(=O)CN(Cc1cccs1)C(=O)CNS(=O)(=O)c1ccc(F)cc1 | -10 | 2 | 1 | 1 | 3
Cc1ccc2c(C)c(C(=O)N(C)Cc3nccn3C)oc2c1C | -14 | -5 | 17 | 0 | -3
COC(=O)c1cc(C(=O)Nc2ccc(S(=O)(=O)NC(C)(C)C)cc2)cc([N+](=O)[O-])c1 | 56* | -21 | -15 | 0 | -3
O=C(CSc1n[nH]c(-c2ccccc2F)n1)NCC(=O)Nc1ccc(F)c(F)c1F | 9 | -1 | 10 | 0 | 0
COc1ccc(/C(O)=C2/C(=O)C(=O)N(c3ccccn3)C2c2ccc(C(C)C)cc2)cc1 (stereo not drawn) | -7 | 0 | 17 | 3 | 15
CCN(CC)C(=S)SCC(=O)Nc1nc(=O)c2ccccc2s1 | ? | -8 | -75 | 1 | -70*
NC(=S)NNc1cccc(Cl)c1 | 0 | 85* | 8 | 2 | -2
O=C(Nc1ccc(N2CCCCC2)c(Cl)c1)c1ccc(N2CCOCC2)c([N+](=O)[O-])c1 | 62* | 40 | -10 | 0 | -5
CC(=C\c1ccccc1)/C=C1/SC(=S)N(CCC(=O)Nc2ccccn2)C1=O | 14 | -6 | -93 | 0 | -91*
Cc1c(Cc2ccccc2)c(=O)oc2c(O)c(O)ccc12 | -42 | 108* | 30 | 0 | 17
C=CCn1c(C)cc(C(=O)CSc2nnc(NC(C)C)s2)c1C | 0 | 1 | -66 | 0 | -59*
Cc1cc(NC(=O)NN2CCOCC2)nn1-c1c(Cl)cc(Cl)cc1Cl | 8 | -5 | 8 | -1 | 1
Cc1n[nH]c(C)c1S(=O)(=O)Nc1ccc2c(c1)OCCO2 | -15 | -4 | -63 | 0 | -62*
CCOC(=O)C1=C(C)Nc2ncnn2C1c1ccc2c(c1)OCO2 (stereo not drawn) | -20 | 22 | 51* | 0 | 32
CCOCC(=O)Nc1nc2ccc(C)cc2s1 | 3 | -20 | 37 | 1 | 25
CC(C)CNC(=O)c1cnn2c(C(F)(F)F)cc(C(F)(F)F)nc12 | 10 | -1 | -8 | 0 | -5
O=C(Nc1cc2c3c(c1)CC(=O)N3CCC2)c1ccccc1Br | -8 | 4 | 1 | 1 | 0
Cc1c(C(=O)Nc2cccc([N+](=O)[O-])c2)csc1-c1ccccc1 | 60* | -11 | 41 | 1 | 18
COc1ccc(CCNC(=O)C2CCCN(S(=O)(=O)c3ccc(F)cc3)C2)cc1OC (stereo not drawn) | -1 | 9 | -67 | 1 | -57*
SMILES | T cruzi inh | Calb FLC | HSF-1 act | HIF act | HSF1 inhib
CC(C)(C)c1ccc(S(=O)(=O)N2CCC(c3nc4ccc(Cl)cc4[nH]3)CC2)cc1 | 55* | -23 | -2 | 0 | 4
CCOC(=O)c1cnc2ccc(C)cc2c1Sc1ccccc1C(=O)OC | 61* | 17 | -9 | 0 | 2
COc1cc(C(=O)NC2CCN(Cc3nnnn3Cc3cccs3)CC2)cc(OC)c1OC | -9 | 6 | -75 | 0 | -68*
O=C(/C=C/c1ccccc1)NC(NC(=S)Nc1ccc(Cl)cc1)C(Cl)(Cl)Cl (stereo not drawn) | 72* | -9 | 7 | 0 | 3
Nc1c(-c2nn[nH]n2)cnn1-c1cc(Cl)cc(Cl)c1 | 5 | -4 | 16 | 0 | 9
Oc1c(CN2CCN(c3ccccc3)CC2)cc(Br)c2cccnc12 | 52 | 102* | 7 | 39* | 25
CCCCN(C)CCNC(=O)c1cc2c(-c3ccccc3F)nn(C)c2s1 | -8 | 1 | -72 | -1 | -63*
COc1ccc(Nc2nc(N3CCCC3)nc3ccccc23)c(OC)c1 | 65* | 0 | 4 | 2 | 4
NC(=O)c1cc(NC(=O)CCc2nc3ccccc3s2)cc(C(N)=O)c1 | -5 | -5 | 35 | -3 | 2
O=c1oc2cc([N+](=O)[O-])ccc2nc1/C=C(\O)c1cccc(Br)c1 | -19 | 1 | -4 | 16* | 1
COc1ccc(Br)cc1CNC(=O)CCN1C(=O)COc2ccccc21 | -8 | 2 | -74 | 0 | -67*
Cc1cccc(NC(=S)Nc2ccccn2)c1 | -21 | -20 | 58* | 3 | 30
CN(C)C(=O)N1CCC(C(=O)NCc2ccc(F)cc2Cl)CC1 | -15 | -10 | -73 | 0 | -69*
CCc1cccc(C)c1NC(=O)c1ccc2c(c1)CCN2S(C)(=O)=O | -28 | 0 | 1 | -1 | -9
CN(C(=O)CSc1nnc(-c2ccco2)o1)C1CCCCC1 | 4 | 95* | / | 1 | /
COC(=O)c1c(NC(=O)Cc2ccccc2)sc2c1CC(C)(C)NC2(C)C | 10 | 25 | 22 | 0 | 4
CCOC(=O)c1sc2nc(C)nc(SCC(=O)N(C)C3CCS(=O)(=O)C3)c2c1C (stereo not drawn) | -3 | ? | 14 | 0 | -8
O=C(CN1CCOCC1)N/N=C/c1cccc2ccccc12 | -2 | -4 | 11 | -9 | 1
Cc1cccnc1NC(=O)c1ccc2c(c1)OCCO2 | 1 | 0 | 15 | 2 | 10
CCOC(=O)c1c(C)n(C)c2ccc(OC)c(NC(=O)CCN3CCC(Cc4ccccc4)CC3)c12 | 7 | 1 | 14 | -1 | 1
COc1ccc(CCN2CC(C(=O)NCc3cc(C)on3)CCC2=O)cc1 (stereo not drawn) | -4 | 1 | 74* | 0 | 30
COc1ccc(CN(C)CC(O)COc2ccc(-c3ccccc3)cc2)cc1OC (stereo not drawn) | 58* | -5 | -7 | 1 | -3
CCN(CCNCC(O)COc1ccccc1C(C)C)c1cccc(C)c1 (stereo not drawn) | 28 | 11 | -16 | 2 | -6
COCCCN1C(=O)C(=O)/C(=C(/O)c2ccc(C)cc2)C1/C=C/c1ccccc1 (stereo not drawn) | 11 | 31 | -3 | 0 | 5
COc1ccc(-c2csc3ncnc(N4CCN(S(=O)(=O)c5cccc(C(F)(F)F)c5)CC4)c23)cc1 | 52 | -6 | -29 | 0 | ?
CNC(=O)c1[nH]nc2c1CCc1cc(OC)ccc1-2 | 20 | -1 | 11 | 2 | -8
